In ChEMBL document CHEMBL3616378 (J Med Chem, 2015):

Legend:
[1] = target: T1, Metabotropic glutamate receptor 7 (Homo sapiens, UniProt Q14831); assay: Antagonist activity at human recombinant mGlu7 receptor expressed in AV12 cells assessed as inhibition of glutamate-stimulated Ca2+ mobilization after 1 hr by FLIPR assay; type: functional, cell-based
[2] = Plasma concentration in Sprague-Dawley rat at 1 mg/kg, ip after 0.5 hrs; type: ADME, organism-based
Procedure, shortened: (§1)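 Separate experiment: single ip doses of 1, 3 and 10 mg/kg to rats, compound in water adjusted to pH 7–7.5 with NaOH; plasma (with csf) sampled at 0.5, 1 and 4 h; mean plasma concentrations ± SEM reported.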

[3] = Half life in Sprague-Dawley rat at 3 mg/kg, ip; type: ADME, organism-based; conditions: in vivo
Procedure, shortened: (§2)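 Fasted male Sprague–Dawley rats (~250 g) received a single dose of compound dissolved in water and adjusted to pH 7–7.5 with NaOH, given iv, by oral gavage or ip. Serial blood samples (11–12 per rat) were drawn from a jugular vein catheter into EDTA and kept frozen. Plasma was mixed with methanol:water (1:1) containing an analogue internal standard for analysis. Mean plasma parameters are reported.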

[4] = Drug level in Sprague-Dawley rat cerebrospinal fluid at 1 mg/kg, ip after 1 hr; type: ADME, organism-based; conditions: read-out: Drug uptake
Procedure, shortened: (§3)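 Male Sprague–Dawley rats received single ip doses of 1, 3 or 10 mg/kg. Cerebrospinal fluid and plasma levels were determined at 0.5, 1 and 4 h. Mean csf concentration (nM ± SEM) is reported.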

[5] = Plasma concentration in Sprague-Dawley rat at 10 mg/kg, ip after 1 hr; type: ADME, organism-based; procedure, shortened: as §1
[6] = AUC (0 to 24 hrs) in Sprague-Dawley rat at 3 mg/kg, ip; type: ADME, organism-based; design: time < 24 hr, dose 3 mg/kg, route intraperitoneal; conditions: in vivo; procedure, shortened: as §2
[7] = Tmax in Sprague-Dawley rat at 5 mg/kg, po; type: ADME, organism-based; conditions: in vivo
Procedure, shortened: (§4)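 Compound dissolved in water, pH adjusted to 7–7.5 with NaOH; single dose to fasted male Sprague–Dawley rats (~250 g) by oral gavage, intravenous or intraperitoneal route. Serial blood (11–12 samples per rat) from jugular vein catheter into EDTA tubes, centrifuged, frozen; 25 µL plasma mixed with methanol:water (1:1) containing analogue internal standard.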

[8] = Drug level in Sprague-Dawley rat cerebrospinal fluid at 10 mg/kg, ip after 4 hrs; type: ADME, organism-based; conditions: read-out: Drug uptake; procedure, shortened: as §3
[9] = AUC (0 to 24 hrs) in Sprague-Dawley rat at 1 mg/kg, iv; type: ADME, organism-based; design: time < 24 hr, dose 1 mg/kg, route intravenous; conditions: in vivo; procedure, shortened: as §2
[10] = target: Metabotropic glutamate receptor 4 (Homo sapiens, UniProt Q14833); assay: Antagonist activity at human recombinant mGlu4 receptor expressed in AV12 cells assessed as inhibition of glutamate-stimulated Ca2+ mobilization after 1 hr by FLIPR assay; type: functional, cell-based
[11] = Drug level in Sprague-Dawley rat cerebrospinal fluid at 3 mg/kg, ip after 4 hrs; type: ADME, organism-based; conditions: read-out: Drug uptake; procedure, shortened: as §3
[12] = AUC (0 to 24 hrs) in Sprague-Dawley rat at 5 mg/kg, po; type: ADME, organism-based; design: time < 24 hr, dose 5 mg/kg, route oral; conditions: in vivo; procedure, shortened: as §2
[13] = target: Voltage-gated inwardly rectifying potassium channel KCNH2 (Homo sapiens, UniProt Q12809); assay: Inhibition of human ERG at 10 uM
Rattus norvegicus [14] = assay: Toxicity in Sprague-Dawley rat assessed as impairment of neuromuscular coordination at 10 mg/kg, ip after 2 to 3 hrs by rotarod test; type: organism-based; conditions: in vivo
[15] = target: Metabotropic glutamate receptor 1 (Homo sapiens, UniProt Q13255); assay: Antagonist activity at human recombinant mGlu1 receptor expressed in AV12 cells assessed as inhibition of glutamate-stimulated Ca2+ mobilization after 1 hr by FLIPR assay; type: functional, cell-based
[16] = target: T2, Metabotropic glutamate receptor 3 (Homo sapiens, UniProt Q14832); assay: Antagonist activity at human recombinant mGlu3 receptor expressed in AV12 cells assessed as inhibition of glutamate-stimulated Ca2+ mobilization after 1.5 hrs by FLIPR assay; type: functional, cell-based
[17] = Drug level in Sprague-Dawley rat cerebrospinal fluid at 3 mg/kg, ip after 1 hr; type: ADME, organism-based; conditions: read-out: Drug uptake; procedure, shortened: as §3
[18] = target: T3, Metabotropic glutamate receptor 8 (Homo sapiens, UniProt O00222); assay: Antagonist activity at human recombinant mGlu8 receptor expressed in AV12 cells assessed as inhibition of glutamate-stimulated Ca2+ mobilization after 1 hr by FLIPR assay; type: functional, cell-based
[19] = target: Metabotropic glutamate receptor 2 (Homo sapiens, UniProt Q14416, E273D/L300Q); assay: Agonist activity at human recombinant mGlu2 receptor E273D and L300Q mutant expressed in AV12 cells assessed as stimulation of Ca2+ mobilization after 1 hr by FLIPR assay; type: functional, cell-based
[20] = target: Metabotropic glutamate receptor 6 (Homo sapiens, UniProt O15303); assay: Agonist activity at human recombinant mGlu6 receptor expressed in AV12 cells assessed as inhibition of forskolin-stimulated cAMP production after 1 hr by fluorescence assay; type: functional, cell-based
[21] = target: T1, Metabotropic glutamate receptor 7; assay: Agonist activity at human recombinant mGlu7 receptor expressed in AV12 cells assessed as stimulation of Ca2+ mobilization after 1 hr by FLIPR assay; type: functional, cell-based
[22] = target: T2, Metabotropic glutamate receptor 3; assay: Agonist activity at wild type human recombinant mGlu3 receptor expressed in AV12 cells assessed as stimulation of Ca2+ mobilization after 1 hr by FLIPR assay; type: functional, cell-based
[23] = Cmax in Sprague-Dawley rat at 1 mg/kg, ip; type: ADME, organism-based; design: dose 1 mg/kg, route intraperitoneal; conditions: in vivo; procedure, shortened: as §2
[24] = Oral bioavailability in Sprague-Dawley rat at 5 mg/kg; type: ADME, organism-based; conditions: in vivo; procedure, shortened: as §4
[25] = Half life in Sprague-Dawley rat at 5 mg/kg, po; type: ADME, organism-based; conditions: in vivo; procedure, shortened: as §2
[26] = target: T3, Metabotropic glutamate receptor 8; assay: Agonist activity at human recombinant mGlu8 receptor expressed in AV12 cells assessed as inhibition of forskolin-stimulated cAMP production after 1 hr by fluorescence assay; type: functional, cell-based
[27] = Plasma concentration in Sprague-Dawley rat at 3 mg/kg, ip after 1 hr; type: ADME, organism-based; procedure, shortened: as §1
[28] = Cmax in Sprague-Dawley rat at 5 mg/kg, po; type: ADME, organism-based; design: dose 5 mg/kg, route oral; conditions: in vivo; procedure, shortened: as §2
[29] = target: T2, Metabotropic glutamate receptor 3; assay: Agonist activity at human recombinant mGlu3 receptor expressed in AV12 cells assessed as stimulation of Ca2+ mobilization after 1.5 hrs by FLIPR assay; type: functional, cell-based
[30] = target: T2, Metabotropic glutamate receptor 3; assay: Agonist activity at human recombinant mGlu3 receptor expressed in AV12 cells assessed as inhibition of forskolin-stimulated cAMP production after 1 hr by fluorescence assay; type: functional, cell-based
[31] = AUC (0 to 24 hrs) in Sprague-Dawley rat at 1 mg/kg, ip; type: ADME, organism-based; design: dose 1 mg/kg, time < 24 hr, route intraperitoneal; conditions: in vivo; procedure, shortened: as §2
[32] = target: Metabotropic glutamate receptor 2 (Homo sapiens, UniProt Q14416); assay: Agonist activity at human recombinant mGlu2 receptor expressed in AV12 cells assessed as stimulation of Ca2+ mobilization after 1 hr by FLIPR assay; type: functional, cell-based
[33] = target: Metabotropic glutamate receptor 5 (Homo sapiens, UniProt P41594); assay: Antagonist activity at human recombinant mGlu5 receptor expressed in AV12 cells assessed as inhibition of glutamate-stimulated Ca2+ mobilization after 1 hr by FLIPR assay; type: functional, cell-based
[34] = Plasma concentration in Sprague-Dawley rat at 1 mg/kg, ip after 1 hr; type: ADME, organism-based; procedure, shortened: as §1
[35] = Bioavailability in Sprague-Dawley rat at 3 mg/kg, ip; type: ADME, organism-based; conditions: in vivo; procedure, shortened: as §2
[36] = Plasma concentration in Sprague-Dawley rat at 10 mg/kg, ip after 0.5 hrs; type: ADME, organism-based; procedure, shortened: as §1
Rattus norvegicus [37] = assay: Toxicity in Sprague-Dawley rat assessed as impairment of neuromuscular coordination at 3 mg/kg, ip after 1 to 3 hrs by rotarod test; type: organism-based; conditions: in vivo

T2 sequence (Q14832 whole entry): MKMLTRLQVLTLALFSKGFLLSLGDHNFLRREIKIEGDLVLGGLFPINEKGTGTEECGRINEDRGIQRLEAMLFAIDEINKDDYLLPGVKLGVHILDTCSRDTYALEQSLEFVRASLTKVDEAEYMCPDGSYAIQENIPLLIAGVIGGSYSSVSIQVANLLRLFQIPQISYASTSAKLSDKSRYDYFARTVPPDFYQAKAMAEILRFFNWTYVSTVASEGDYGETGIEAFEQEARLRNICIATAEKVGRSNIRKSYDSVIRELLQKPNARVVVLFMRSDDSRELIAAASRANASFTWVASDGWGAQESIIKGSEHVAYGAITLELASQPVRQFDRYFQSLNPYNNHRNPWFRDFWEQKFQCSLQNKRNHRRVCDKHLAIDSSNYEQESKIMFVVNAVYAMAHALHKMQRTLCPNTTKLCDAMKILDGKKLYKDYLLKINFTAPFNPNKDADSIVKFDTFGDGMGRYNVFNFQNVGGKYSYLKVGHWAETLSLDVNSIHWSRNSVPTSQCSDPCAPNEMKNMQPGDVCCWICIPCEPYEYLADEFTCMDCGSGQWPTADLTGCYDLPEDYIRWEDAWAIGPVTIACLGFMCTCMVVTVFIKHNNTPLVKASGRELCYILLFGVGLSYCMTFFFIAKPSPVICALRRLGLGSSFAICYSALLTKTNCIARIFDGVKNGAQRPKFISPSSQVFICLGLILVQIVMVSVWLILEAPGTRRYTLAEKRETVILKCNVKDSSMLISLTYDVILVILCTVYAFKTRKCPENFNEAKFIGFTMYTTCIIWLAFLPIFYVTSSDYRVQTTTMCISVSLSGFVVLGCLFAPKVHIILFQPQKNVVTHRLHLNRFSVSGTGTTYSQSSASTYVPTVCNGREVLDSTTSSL
T1 sequence (Q14831 whole entry): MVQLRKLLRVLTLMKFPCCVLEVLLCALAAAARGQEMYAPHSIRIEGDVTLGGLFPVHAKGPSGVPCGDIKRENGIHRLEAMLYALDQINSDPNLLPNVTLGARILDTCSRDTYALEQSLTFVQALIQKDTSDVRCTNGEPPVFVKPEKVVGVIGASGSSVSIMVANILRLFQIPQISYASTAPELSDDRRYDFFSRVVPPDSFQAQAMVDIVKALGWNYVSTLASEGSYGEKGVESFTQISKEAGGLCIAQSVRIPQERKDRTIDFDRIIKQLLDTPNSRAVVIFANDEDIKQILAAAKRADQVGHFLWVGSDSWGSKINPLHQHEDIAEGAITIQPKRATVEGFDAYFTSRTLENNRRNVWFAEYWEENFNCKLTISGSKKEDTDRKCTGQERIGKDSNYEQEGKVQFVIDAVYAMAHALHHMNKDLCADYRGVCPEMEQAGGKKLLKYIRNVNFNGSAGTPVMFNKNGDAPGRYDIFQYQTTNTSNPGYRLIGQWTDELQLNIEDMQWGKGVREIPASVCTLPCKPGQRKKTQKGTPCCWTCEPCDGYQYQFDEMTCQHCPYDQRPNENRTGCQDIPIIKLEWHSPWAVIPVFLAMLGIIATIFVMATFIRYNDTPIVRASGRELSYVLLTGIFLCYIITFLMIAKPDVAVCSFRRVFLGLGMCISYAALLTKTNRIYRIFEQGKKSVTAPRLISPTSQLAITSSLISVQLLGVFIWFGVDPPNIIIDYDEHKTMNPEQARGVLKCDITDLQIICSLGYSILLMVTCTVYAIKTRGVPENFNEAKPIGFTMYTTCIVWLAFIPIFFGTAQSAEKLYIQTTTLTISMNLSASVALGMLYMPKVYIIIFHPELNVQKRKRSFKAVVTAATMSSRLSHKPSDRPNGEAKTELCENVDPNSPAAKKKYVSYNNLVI
T3 sequence (O00222 whole entry): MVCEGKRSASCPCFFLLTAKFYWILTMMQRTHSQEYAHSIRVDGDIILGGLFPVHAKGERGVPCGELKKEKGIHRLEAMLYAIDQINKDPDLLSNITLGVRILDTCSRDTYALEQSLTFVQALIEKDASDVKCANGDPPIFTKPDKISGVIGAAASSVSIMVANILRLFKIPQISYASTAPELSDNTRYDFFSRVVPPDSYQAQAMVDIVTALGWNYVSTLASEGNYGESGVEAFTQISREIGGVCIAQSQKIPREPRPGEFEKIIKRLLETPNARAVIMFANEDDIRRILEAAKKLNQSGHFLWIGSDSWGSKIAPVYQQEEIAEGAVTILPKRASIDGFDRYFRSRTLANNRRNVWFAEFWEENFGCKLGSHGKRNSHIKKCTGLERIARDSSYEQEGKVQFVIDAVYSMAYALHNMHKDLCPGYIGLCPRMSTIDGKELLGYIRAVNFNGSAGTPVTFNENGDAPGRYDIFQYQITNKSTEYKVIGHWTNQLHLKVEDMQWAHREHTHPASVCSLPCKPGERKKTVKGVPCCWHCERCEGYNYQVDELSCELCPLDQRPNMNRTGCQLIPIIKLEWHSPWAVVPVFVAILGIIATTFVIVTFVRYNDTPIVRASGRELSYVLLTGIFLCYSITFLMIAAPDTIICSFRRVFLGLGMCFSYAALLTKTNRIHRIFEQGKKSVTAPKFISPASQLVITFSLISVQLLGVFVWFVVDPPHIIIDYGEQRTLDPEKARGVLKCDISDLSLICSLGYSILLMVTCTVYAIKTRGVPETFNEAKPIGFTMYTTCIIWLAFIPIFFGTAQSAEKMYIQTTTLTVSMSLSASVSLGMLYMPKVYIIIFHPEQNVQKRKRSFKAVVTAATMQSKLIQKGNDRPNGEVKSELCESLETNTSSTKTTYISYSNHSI
Chain of Metabotropic glutamate receptor 2 (Homo sapiens, UniProt Q14416) (Q14416 whole entry): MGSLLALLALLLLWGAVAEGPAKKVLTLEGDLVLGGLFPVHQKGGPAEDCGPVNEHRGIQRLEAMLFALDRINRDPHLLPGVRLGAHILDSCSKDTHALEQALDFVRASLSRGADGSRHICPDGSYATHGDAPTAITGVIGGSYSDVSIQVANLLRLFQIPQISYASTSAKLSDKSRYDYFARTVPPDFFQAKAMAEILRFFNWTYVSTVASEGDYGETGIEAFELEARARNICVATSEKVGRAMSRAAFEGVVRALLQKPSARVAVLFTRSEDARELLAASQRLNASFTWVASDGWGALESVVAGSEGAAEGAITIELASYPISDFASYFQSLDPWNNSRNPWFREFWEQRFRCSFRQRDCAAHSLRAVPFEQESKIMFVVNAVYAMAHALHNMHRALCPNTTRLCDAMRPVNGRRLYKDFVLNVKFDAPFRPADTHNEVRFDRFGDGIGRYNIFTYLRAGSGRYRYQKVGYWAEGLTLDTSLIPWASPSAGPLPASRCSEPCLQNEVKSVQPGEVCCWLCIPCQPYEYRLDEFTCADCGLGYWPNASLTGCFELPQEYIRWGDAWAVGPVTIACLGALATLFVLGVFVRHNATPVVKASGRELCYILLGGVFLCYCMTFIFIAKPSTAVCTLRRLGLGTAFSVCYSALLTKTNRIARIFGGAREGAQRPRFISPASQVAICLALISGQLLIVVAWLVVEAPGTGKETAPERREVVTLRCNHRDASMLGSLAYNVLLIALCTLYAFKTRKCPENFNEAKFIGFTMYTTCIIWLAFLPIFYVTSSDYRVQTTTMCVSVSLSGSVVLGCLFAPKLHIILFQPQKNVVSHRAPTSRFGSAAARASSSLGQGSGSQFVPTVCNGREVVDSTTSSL
Chain of Metabotropic glutamate receptor 4 (Q14833 whole entry): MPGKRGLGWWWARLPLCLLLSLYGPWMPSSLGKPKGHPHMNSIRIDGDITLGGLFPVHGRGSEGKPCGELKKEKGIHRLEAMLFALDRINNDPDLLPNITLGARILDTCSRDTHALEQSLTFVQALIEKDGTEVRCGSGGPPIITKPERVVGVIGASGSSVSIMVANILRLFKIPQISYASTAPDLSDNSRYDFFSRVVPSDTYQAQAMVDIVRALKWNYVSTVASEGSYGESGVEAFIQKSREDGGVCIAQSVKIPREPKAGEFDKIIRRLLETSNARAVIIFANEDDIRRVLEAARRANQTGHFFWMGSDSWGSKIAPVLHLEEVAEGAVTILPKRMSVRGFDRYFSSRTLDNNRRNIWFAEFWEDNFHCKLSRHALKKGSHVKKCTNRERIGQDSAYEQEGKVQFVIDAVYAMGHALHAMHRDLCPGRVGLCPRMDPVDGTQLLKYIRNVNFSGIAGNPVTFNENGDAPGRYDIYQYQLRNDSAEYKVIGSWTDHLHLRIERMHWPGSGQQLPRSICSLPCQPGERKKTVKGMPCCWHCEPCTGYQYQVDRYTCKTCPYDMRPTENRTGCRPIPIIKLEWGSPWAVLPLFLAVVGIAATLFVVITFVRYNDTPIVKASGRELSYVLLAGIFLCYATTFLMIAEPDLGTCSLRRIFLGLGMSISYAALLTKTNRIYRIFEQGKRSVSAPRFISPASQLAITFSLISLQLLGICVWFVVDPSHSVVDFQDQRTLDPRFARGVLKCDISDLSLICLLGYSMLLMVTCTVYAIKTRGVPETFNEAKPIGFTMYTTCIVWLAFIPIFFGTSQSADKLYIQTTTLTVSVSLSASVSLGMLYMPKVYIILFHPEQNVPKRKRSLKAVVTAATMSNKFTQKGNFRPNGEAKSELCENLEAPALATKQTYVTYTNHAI

In the case of `N[C@@]1(C(=O)O)C[C@@H](Sc2nc[nH]n2)[C@H]2[C@H](C(=O)O)[C@H]21`, the IC50 [1] is reported as greater than 12.5 µM, the concentration at 0.5 h [2] is reported as 6 µM and the half-life [3] is reported as 3.2 h. For the same compound, the concentration at 1 h [4] was 0.0399 µM, the concentration at 1 h [5] was 23.6 µM and the AUC(0-t) at 24 h [6] was 10.8 µM·h. For the same compound, the Tmax [7] was 0.5 h, the concentration at 4 h [8] was 0.0867 µM and the AUC(0-t) at 24 h [9] was 4.91 µM·h. It also gave an IC50 [10] greater than 12.5 µM, a concentration at 4 h [11] of 0.0275 µM and an AUC(0-t) at 24 h [12] of 1.01 µM·h. For the same compound, the “inhibition (INH)” value [13] was “Not Active”, the Activity (Rattus norvegicus [14]) was “Non-toxic” and the IC50 [15] was greater than 12.5 µM. The IC50 [16] was 25.2 µM, the concentration at 1 h [17] was 0.0864 µM and the IC50 [18] was greater than 12.5 µM. It also gave an EC50 [19] of 0.0482 µM, an EC50 [20] of 3.45 µM and an EC50 [21] greater than 25 µM. The EC50 [22] was 5.68 µM, the Cmax [23] was 4.92 µM and the bioavailability [24] was 4%. For the same compound, the half-life [25] was 3.7 h, the EC50 [26] was 10.1 µM and the concentration at 1 h [27] was 4.98 µM. It also gave a Cmax [28] of 0.22 µM, an EC50 [29] greater than 25 µM and an EC50 [30] of 0.129 µM. The AUC(0-t) at 24 h [31] was 6.01 µM·h, the EC50 [32] was 0.0211 µM and the IC50 [33] was greater than 12.5 µM. For the same compound, the concentration at 1 h [34] was 3.01 µM, the bioavailability [35] was 73% and the concentration at 0.5 h [36] was 40.1 µM. The Activity (Rattus norvegicus [37]) was “Non-toxic”.
